Screening results as filed in PubChem BioAssay.
The list is not random: actives were taken first. Their share in the collection is about 3%.
SENP6 inh: SENP6 protease inhibitors, primary screen, biochemical, luminescence, uHTS | Sentrin-specific protease 6 (Homo sapiens), Q9GZR1 | Recombinant SENP6 catalytic domain, aminoluciferin luminescence | inhibition, % at 10 µM | hit rate 1.8% among 330,000 | AID 2599, 2010;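 active = inhibition above about 50% at the single tested dose, limit read from the data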
SENP7 block: SENP7 protease inhibitors, primary screen, biochemical, luminescence, uHTS. recombinant SENP7, Z-RLRGG-aminoluciferin luminescence, 40 min. AID 434973, 2010. inhibition, % at 5 µM. Sentrin-specific protease 7 (Homo sapiens), Q9BQF6. hit rate 1.5% among 330,000;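 active = inhibition above about 50% at the single test dose, limit read from the data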
Target sequence (Q9BQF6 706-1050 limits assumed): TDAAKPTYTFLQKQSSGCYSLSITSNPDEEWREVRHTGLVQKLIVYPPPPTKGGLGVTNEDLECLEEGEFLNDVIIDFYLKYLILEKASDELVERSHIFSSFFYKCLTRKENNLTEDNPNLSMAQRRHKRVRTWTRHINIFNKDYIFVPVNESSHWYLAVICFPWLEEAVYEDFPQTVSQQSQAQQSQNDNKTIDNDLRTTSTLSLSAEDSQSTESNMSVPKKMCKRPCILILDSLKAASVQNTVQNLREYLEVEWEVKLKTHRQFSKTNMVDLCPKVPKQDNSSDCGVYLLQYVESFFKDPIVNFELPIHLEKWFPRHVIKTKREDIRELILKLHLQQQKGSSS
UBC13 inh: UBC13 polyubiquitin chain formation inhibitors, primary screen, biochemical, TR-FRET, uHTS | inhibition, % at 20 µM | Ubiquitin-conjugating enzyme E2 N (Homo sapiens), P61088 | hit rate 0.47% among 330,000; in the data active = inhibition above about 45%, passing the limit was not always enough
Target sequence (P61088 whole entry, looked up): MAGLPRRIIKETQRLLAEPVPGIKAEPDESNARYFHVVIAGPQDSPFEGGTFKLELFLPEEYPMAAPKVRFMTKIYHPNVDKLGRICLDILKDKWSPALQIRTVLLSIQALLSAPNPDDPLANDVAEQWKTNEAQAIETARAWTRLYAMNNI
SENP8 block-1: human SENP8 protease inhibitors, primary screen, biochemical, fluorescence, Nedd8 protein substrate, uHTS | AID 602440, 2012 | inhibition, % at 20 µM | hit rate 0.64% among 360,000 | recombinant SENP8 | Sentrin-specific protease 8 (Homo sapiens), Q96LD8; in the data active = inhibition mostly above about 40%, no sharp cut-off; inactive = mostly below about 27%
SENP8 block-2: SENP8 protease inhibitors, primary screen, biochemical, luminescence. Sentrin-specific protease 8 (Homo sapiens), Q96LD8. purified SENP8, Z-RLRGG-aminoluciferin cleavage. inhibition, % at 10 µM. hit rate 1.2% among 330,000. AID 2540, 2010; in the data active = inhibition above about 50%
Apaf1 inhib: inhibitors of human Apaf-1 apoptosome, primary screen, biochemical, DEVD-Rh110 fluorescence, uHTS. inhibition, % at 20 µM. Apoptotic protease-activating factor 1 (Homo sapiens), O14727. reconstituted apoptosome caspase-3 activity. hit rate 0.71% among 330,000; active = inhibition of at least 40% at 20 µM
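Material: reconstituted apoptosome with Apaf-1, cytochrome c, caspase-9, procaspase-3, dATP. Technique: Rh110 fluorescence intensity. Buffer or medium: pH 7.5 Hepes buffer with CHAPS, BSA, DTT. Times: 30 min plus 50 min, RT.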
Numbers stand for hits; . = inactive; / = no result given.

SMILES	SENP6 inh	SENP7 block	UBC13 inh	SENP8 block-1	SENP8 block-2	Apaf1 inhib
Cc1occc1C(=O)N/N=C/c1ccc2c(c1)OCO2	100	99	.	.	96	.
O=C(NCc1cccnc1)c1ccc(-c2cc3ccccc3oc2=O)cc1	.	.	.	.	.	.
O=c1[nH]c(-c2ccco2)nc2sc3c(c12)CCCC3	51	.	.	.	.	.
COc1ccc(-c2coc3cc(OC(C)=O)ccc3c2=S)cc1	/	/	/	.	/	/
Cc1ccc(-c2cnn3c(N4CCOCC4)cc(C)nc23)cc1	.	.	.	.	.	.
O=C(O)c1ccc(Nc2nc3c(s2)CCCC3)cc1	98.9	100.0	.	.	96.2	.
COc1cc(CCc2ccccc2)c(C(=O)O)c(O)c1CC=C(C)C	/	/	/	.	/	/
CCOC(=O)c1[nH]c(C)c(C(=O)Nc2ccc3c(c2)OCCO3)c1C	.	.	.	.	.	.
CC1=NN(c2ccc(Br)cc2)C(=O)/C1=C/c1ccc(-c2ccccc2C(=O)O)o1	.	.	.	.	.	78
CC1CCN(C(=O)c2ccc(S(=O)(=O)NCc3ccco3)cc2)CC1	.	.	.	.	.	.
CCCCS/C(N)=N/N=C/c1cc(C)ccc1O	.	.	.	.	.	.
CN=c1sc2c(n1C)C(=O)c1ccccc1C2=O	/	/	/	73	/	/
O=C(N/N=C/c1ccc(N2CCOCC2)cc1)c1ccccn1	55.8	54.6	.	.	.	.
COc1ccc(/C=C2/C(=O)N(c3c(F)c(F)c(F)c(F)c3F)N=C2C)cc1	.	.	.	.	.	53.8
Cc1ccc(-c2cn3nc(C)c(C)nc3n2)cc1	.	.	.	.	53	.
CC1CCN(c2ccc(/C=C(\C#N)c3nn(-c4ccccc4)c(N)c3C#N)cc2[N+](=O)[O-])CC1	.	.	.	.	.	.
O=C(O)c1ccc(-c2nnc(-c3ccc([N+](=O)[O-])cc3)o2)cc1	.	.	.	.	.	.
CC1=NN(c2ccccc2)C(=O)/C1=C/c1cc2cc(C)ccc2nc1N1CCCCC1	.	.	.	/	.	94
COc1ccc(-c2cc(C(=O)NC(Cc3cc4ccccc4[nH]3)C(=O)O)c(C)o2)cc1OC (centres undefined)	.	.	.	.	.	.
COC(=O)c1ccccc1NC(=O)COC(=O)c1ccccc1N=Nc1ccc(N(C)C)cc1	.	.	.	42	.	.
O=C(C1CC=CCC1)N1CCN(S(=O)(=O)c2ccc(F)cc2)CC1 (centres undefined)	.	.	.	.	.	.
Cc1ccn2cc(-c3ccc(O)c(O)c3)nc2c1	67	67	.	.	56	.
O=C1C(Cl)=C(NC(=O)c2ccccc2)C(=O)C(Cl)=C1NC(=O)c1ccccc1	.	.	.	.	.	56
CCc1cc2c(nc1CC)CCN(CC/C(C)=N/OC[C@H]1O[C@H](c3ccccc3)C=C[C@@H]1Oc1ccc(OC)cc1)C2	.	.	.	/	.	43.4
Nc1c(C(=O)N/N=C/c2cccnc2)cnn1-c1ccccc1	.	.	.	.	.	.
SMILES	SENP6 inh	SENP7 block	UBC13 inh	SENP8 block-1	SENP8 block-2	Apaf1 inhib
O=[N+]([O-])c1ccc2nc(-c3ccc(Cl)cc3)n(OCc3ccccc3)c2c1	74.5	59.8	.	.	.	.
O=C(NCc1ccncc1)[C@@H]1CCCN1C(=O)[C@@H]1CCCN1C(=O)c1ccccc1	/	/	/	.	/	/
CCOc1cc(N2CCOCC2)c(OCC)cc1NC(C)C(=O)N1CCN(CC)CC1 (centres undefined)	/	/	/	58	/	/
CCc1ccc2nc(N(CCCN(C)C)C(=O)c3ccc(S(=O)(=O)N(C)C4CCCCC4)cc3)sc2c1	.	.	48	.	.	54
COc1cc(/C=C2\SC(=S)NC2=O)ccc1OS(=O)(=O)c1ccccc1	58.7	.	.	/	.	.
CC(=O)Nc1ccc(NC2=C(Cl)C(=O)c3ccccc3C2=O)cc1	.	.	.	/	.	.
COc1ccc(C2CC(c3cccs3)=NN2C(=O)COC(=O)c2cncc(Br)c2)cc1OC (centres undefined)	.	.	.	.	.	.
Cc1ccc(C)n1-c1ccc(C(=O)NN)s1	.	.	.	.	.	.
O=C(COc1ccccc1)Nc1ccc(Cl)cn1	.	.	.	.	.	.
COc1ccc(O[C@H]2C=C[C@@H](c3ccccc3)O[C@@H]2COC(=O)CC/C(C)=N/OC[C@@H](O)COCc2ccco2)cc1	.	.	.	/	.	.
O=C1c2cccc(Cl)c2C(=O)c2c1cccc2N1CCCC1	.	.	.	74	.	.
O=C(COC(=O)CCN1C(=O)C2CC=CCC2C1=O)NCCc1ccc(F)cc1 (centres undefined)	.	.	.	.	.	.
CCOC(=O)/C(C#N)=N\Nc1cc(Cl)ccc1OC	.	.	.	.	.	.
CCCCCCSc1ccc(-c2nc3ccc(C)cn3c2NC2CCCCC2)cc1	.	.	.	.	.	.
O=Cc1c(-c2ccc(F)cc2)nc2ccccn12	.	.	.	.	.	.
O=C(NC1c2ccccc2Oc2ccccc21)c1ccc([N+](=O)[O-])cc1	/	/	/	.	/	/
CCOc1ccc(N(C(=O)c2snc(C(N)=O)c2N)C(C(=O)NCC2CCCO2)c2ccco2)cc1 (centres undefined)	.	.	79	.	.	.
CC1=C(C)C(=O)C(N2CCOCC2)=CC1=O	/	/	/	47	/	/
CC1=NN(c2nc(-c3ccccc3)cs2)C(=O)C1	.	.	.	.	.	.
COC(=O)Nc1nnc(/C=C/c2ccc(OC)cc2)s1	59	.	.	.	.	.
Cc1cc(N2CCN(C)CC2)ccc1NC(=O)c1ccc(-c2ccc(Cl)cc2)o1	.	.	.	.	.	42
Nc1c(C(=O)N/N=C/c2ccc(Cl)cc2)cnn1-c1ccccc1	.	.	.	.	.	.
CC1=NN(c2ccccc2)C(=O)/C1=C\C=C1/N(C)c2ccccc2C1(C)C	.	.	.	47	.	.
O=C(NN1C(=O)/C(=C\c2ccc(O)c([N+](=O)[O-])c2)SC1=S)c1ccccc1Cl	.	.	.	68	.	.
CCOc1c(OC(C)=O)ccc(/C=C/c2ccc3cccc(OC(C)=O)c3n2)c1[N+](=O)[O-]	.	.	.	.	.	.
SMILES	SENP6 inh	SENP7 block	UBC13 inh	SENP8 block-1	SENP8 block-2	Apaf1 inhib
C(=Nc1ccccc1)c1ccc[nH]1	/	/	/	.	/	/
O=C(COc1ccc(Cl)cc1Cl)NC(=S)Nc1ccccc1C(=O)O	64	.	.	/	59	.
COc1ccc(NC(=O)C2CCCNC2)cc1OCC(C)C (centres undefined)	.	.	.	.	.	.
C[C@@H]1[C@H]2CCCC[C@H]2CN(C(=O)OC(C)(C)C)[C@@H]1c1cn(Cc2ccccc2)c2ccc(F)cc12	/	.	/	.	/	.
Clc1ccc(COn2c(-c3ccc(Cl)cc3)nc3ccccc32)cc1	.	.	.	.	.	.
CN1C(=O)/C(=C\c2cc(N=Nc3ccccc3)ccc2O)SC1=S	.	.	.	49	.	.
N#C/C(=C(/O)c1ccc(F)cc1)c1nc2ccccc2s1	87	51	.	.	82	.
